Reference: ChEMBL document CHEMBL4513216, “Probing the Open Global Health Chemical Diversity Library for Multistage-Active Starting Points for Next-Generation Antimalarials” (ACS Infect Dis, 2020)

Assay: Toxicity liver stage against HepG2, at 10uM
Format: cell-based
Parameters: test concentration 10 uM, cell line HepG2-A16-CD81EGFP
Details: human, HepG2-A16-CD81EGFP cells; read-out: INHIBITION
Outline: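 Uninfected HepG2-A16-CD81EGFP cells, 3 × 10^3 per well, 1536-well, plated on prespotted compound at 10 μM final, parasite-free screening media added to match infected plates; puromycin 10 μM positive, DMSO 0.5% negative; run in parallel with 48 h PbLuc assay at 37 °C, 5% CO2; viability by CellTiter-Glo luminescence, normalized to controls.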

Row | Structure (SMILES) | cytotoxicity at 10 µM
1 | CN(Cc1cc(-c2cccnc2)no1)C(=O)C1CCCN1S(C)(=O)=O (centres undefined) | -2.54%
2 | CN(CC(=O)NC(C)(C#N)C1CC1)Cc1nc2ccccc2n1C (centres undefined) | -3.72%
3 | Cc1cc(=O)[nH]c(=O)n1Cc1ncc(-c2ccccc2C(=O)O)s1 | 2.71%
4 | CCn1cnnc1CNC(=O)c1ccc(Cl)cc1I | -6.31%
5 | CO[C@@H]1CC[C@H]2[C@H]1OCCN2C(=O)COc1ccc(F)cc1 | 4.42%
6 | Cc1c[nH]c(CN(C)C(=O)c2cccc(CCC(C)(C)O)c2)n1 | -6.85%
7 | O=C(NCCc1ccccc1Cl)NCC1(O)CCSC1 (centres undefined) | -6.17%
8 | COCC(=O)N1C[C@H]2CN(Cc3csc(C)n3)C(=O)[C@H]2C1 | -77.2%
9 | O=S1(=O)N(c2ccccc2)C[C@@H](O)[C@]12CCNC2 | 2.63%
10 | CC(C)CC(=O)N1CCN(Cc2cc(-c3ccncc3)nn2C)CC1 | -23.2%
11 | CSCc1cc(F)ccc1CNCc1ncc[nH]1 | 11.5%
12 | COc1cccc(CNC(=O)CN2CCCCC2Cn2cccn2)c1 (centres undefined) | 2.77%
13 | Cc1ccnn1CCC(=O)N1CCCC1c1cc2cccnc2[nH]1 (centres undefined) | 9.17%
14 | COc1cccc(-c2cc(NCCO)nc3[nH]ccc23)n1 | 4.46%
15 | C=C(C)CN1CCC(NC(=O)Nc2cc(C(N)=O)ccc2OC)CC1 | 10.8%
16 | Cn1cnc2c1C(COCc1ccccc1)N(Cc1cccnc1)CC2 (centres undefined) | 9.61%
17 | FC(F)(F)c1cc(-c2cccs2)nc(N2CCN3CCCC3C2)n1 (centres undefined) | 10.7%
18 | O=C(CN1CCCCC1Cn1cncn1)NCCOc1ccccc1 (centres undefined) | -3.54%
19 | NC1(C(=O)N2CCC(c3cc(-c4ccccc4Cl)n[nH]3)CC2)CCC1 | -3.66%
20 | CC(C)NC(=O)N1CCN(C(=O)N(C)C)CC2(CC(=O)N(C)C2)C1 (centres undefined) | -17.8%
21 | CCNC(=O)[C@@H]1C[C@H](NC(=O)c2ccc(C)s2)CN1Cc1ccc(C)o1 | -5.39%
22 | O=C(Cn1cncn1)NCC1CCN(Cc2ccccc2Cl)CC1 | -3.84%

Row | Structure (SMILES) | cytotoxicity at 10 µM
23 | Cc1ccccc1-c1cncc(C2CCN(CC(=O)N(C)C)CC2)n1 | -12.5%
24 | CCCC(=O)N1CCc2c(CNS(C)(=O)=O)cncc2C1 | 4.36%
25 | CC(C)CN1CCC(c2nc3c([nH]2)CC(C)(C)CNC3=O)C1 (centres undefined) | -10.6%
26 | CCN(Cc1cccs1)C(=O)c1ccc(=O)n(C)c1 | -9.56%
27 | CC(C)(C)c1nccc(C2(c3ccccc3Cl)CCNCC2)n1 | -1.15%
28 | O=S1(=O)CCC(n2nc(Cc3cccs3)nc2-c2cnccn2)C1 (centres undefined) | -6.33%
29 | C[C@@H]1CN(C2CCN(c3ccccc3)CC2)CC[C@@]1(O)C1CCOCC1 | -10.6%
30 | CC1=C(C(=O)NCCc2n[nH]c3c2CCCC3)C(C)NC(=O)N1 (centres undefined) | -3.51%
31 | CN(C)CCN1C[C@@H]2CN(C(=O)c3ccsc3)C[C@@H]2C1=O | -7.79%
32 | CC(=O)N(Cc1ncc(C)o1)C1CCN(CCOc2ccccc2)C1 (centres undefined) | 7.02%
33 | c1ccc2c(c1)CC(N1CCCC(NCc3ccc4nonc4c3)C1)C2 (centres undefined) | 5.6%
34 | CC(c1nc(C2CC2)no1)N1CCN(CCN2CCCC2=O)CC1 (centres undefined) | -10.9%
35 | CC(NC(=O)Nc1nccs1)c1ccncc1 (centres undefined) | -9.98%
36 | COCC(=O)N1CC[C@H]2N(C)CC[C@@]2(C(=O)Nc2ccccc2)CC1 | 3.48%
37 | CN(Cc1ccco1)Cc1cncc2c1CCN(c1ncccn1)C2 | -6.42%
38 | CN(C(=O)CCC(F)(F)F)c1cccc2ncccc12 | 1.9%
39 | O=S(=O)(NCC1CCN(CCN2CCOCC2)C1)c1ccccc1F (centres undefined) | -57.9%
40 | N#Cc1ccc(OCCOc2ccccc2C(=O)N2CCOCC2)cc1 | -7.38%
41 | N#Cc1cccnc1N1CCC(Nc2ccccc2)C1 (centres undefined) | -3.37%
42 | CCC(CC)(CC(=O)OC)NC(=O)Nc1nnc(-c2ccccn2)s1 | -8.68%
43 | CN1CCC(C(=O)N2CCN(Cc3cccc(Cl)c3)CC2)CC1=O (centres undefined) | 5.44%
44 | Cc1ccc2ncnc(N3CCOCC3c3c(C)nn(C)c3C)c2c1 (centres undefined) | 12.2%

Row | Structure (SMILES) | cytotoxicity at 10 µM
45 | O=C(CCc1nc2cccnc2[nH]1)Nc1ccc2c(c1)NC(=O)CO2 | -1.94%
46 | O=C(CCc1ccsc1)N1CCC(C(=O)O)(c2ccccc2)CC1 | 12.4%
47 | O=S(=O)(c1c(Cl)nc2sccn12)N1CCC2(CCNCC2)C1 | 6.11%
48 | CN(C)CC(Nc1nc(N)nc2c1CCNCC2)c1ccccc1 (centres undefined) | -2.92%
49 | CCN1CC(CN(C)Cc2nc(-c3ccc(F)cc3F)oc2C)CC1=O (centres undefined) | -6.64%
50 | COc1cc(CC2CC(c3ccc4c(c3)OCO4)=NO2)cc2c1OCO2 (centres undefined) | 0.69%
51 | O=C(Cc1ccsc1)N1C[C@H]2CCC[C@@]2(COCc2ccccn2)C1 | -102%
52 | Cc1c(C(=O)NCCC(C)C)nnn1-c1cccc2c1CCN(C)C2 | 1.31%
53 | CCc1ncc2c(n1)CN(CC(=O)Nc1cc(C)on1)CC2 | 0.049%
54 | Cc1nc(CO[C@@H]2CN(Cc3ccc(F)cc3)[C@@H]3COC[C@@H]32)cs1 | 5.42%
55 | O=C(c1cscn1)N1CCC2(CN(Cc3nccs3)C2)C1 | -72.6%
56 | Cc1nnc(C2CCN(c3ncccn3)CC2)o1 | 10.8%
57 | O=C(c1ccc(F)cc1F)N1C[C@@H](O)[C@H](N2CCOCC2)C1 | -1.37%
58 | COc1cc2nc(NCc3scnc3C)nc(N)c2cc1OC | 6.34%
59 | O=C(c1cccnc1)N1CCC2(CC1)CN(c1ccccn1)CCO2 | -69.5%
60 | Cc1ccc(C(=O)NCC(C)Cn2ccnc2C)c(=O)[nH]1 (centres undefined) | -0.89%
61 | Cc1noc(C(C)N2CCN(CCc3ccncc3)CC2)n1 (centres undefined) | 2.67%
62 | CN(Cc1cccnc1)[C@@H]1CN(C(=O)CC2CC2)[C@@H]2CCCO[C@H]12 | 7.86%
63 | Cc1noc(C)c1CN1CCN(CCN(C)C)c2ncccc2C1 | 7.83%
64 | O=C(NCc1cccnc1)C1=NOC2(CCN(C3CCOCC3)C2)C1 (centres undefined) | -1.63%
65 | CCCS(=O)(=O)NC1CCN(c2nnc(C)c(C)c2C#N)CC1 | 3.28%
66 | O=C1c2c(O)cc(O)cc2O[C@@H](c2ccc(O)cc2)[C@@H]1O | -0.639%

Row | Structure (SMILES) | cytotoxicity at 10 µM
67 | CCN(Cc1ccncc1)c1cc(C2CCN2C(C)=O)nc(C)n1 (centres undefined) | 5.25%
68 | Cn1cccc1C(=O)N1CCCC2(CCN(CCN3CCCC3)C2=O)C1 (centres undefined) | -10.8%
69 | CC(C)n1nc2c(cc1=O)CN(Cc1nc(-c3ccco3)no1)CC2 | 2.35%
70 | O=C1Nc2ccccc2/C1=C1\CCCCN1 | 4.95%
71 | O=C(Cc1ccccc1)N1CCOC(c2nc(-c3ncccn3)no2)C1 (centres undefined) | -22.6%
72 | O=C(Nc1cccnc1)[C@@H]1C[C@H]2OCC[C@H]2N(Cc2ccsc2)C1 | 2.88%
73 | O=C1NCC[C@]12CN(Cc1ccncc1)C[C@H]2c1ccccc1 | -147%
74 | O=C(c1cc(CC2(NCC3CCCCC3)COC2)no1)N1CCCCC1 | 5.35%
75 | Cc1noc(C)c1CN1CCCCC1c1nc(-c2ccccc2)no1 (centres undefined) | -44%
76 | CSc1nccn1-c1cccc(C(=O)NCCN2CCS(=O)(=O)CC2)c1 | -3.97%
77 | NC(=O)[C@H]1CCCN(c2nccc(-c3ccncc3)n2)C1 | -5.03%
78 | O=C(NCc1cc(O)ncn1)C1COc2ccccc2C1 (centres undefined) | -9.76%
79 | O=C(NCC(O)c1cccc(O)c1)C1CCN(C2CCCCC2)CC1 (centres undefined) | 7.16%
80 | N#Cc1ccccc1C(=O)N1C[C@@H](CN2CCCCC2)[C@@H](CO)C1 | -0.165%
81 | CN1CCC(Nc2ccc(F)cc2OCC(F)(F)F)C1=O (centres undefined) | -0.898%
82 | c1nc(N2CCCC(Cn3cncn3)C2)c2ccsc2n1 (centres undefined) | 5.68%
83 | CN(Cc1cccnc1)C[C@H]1OC[C@@H]2CCN(C(=O)C3CC3)C[C@@H]21 | -117%
84 | O=C1CC2(CCN(Cc3ccccn3)C2)CN1c1cccnc1 (centres undefined) | -8.75%
85 | Cc1nc(C(C)C)sc1C(=O)NCCNc1ncccc1C#N | -2.55%
86 | O=C(c1ccco1)N1CCOCC2(C1)CN(c1cccnc1)C(=O)CO2 (centres undefined) | 5.88%
87 | CCCOCC(=O)NS(=O)(=O)c1ccc2c(c1)OCCO2 | -6.46%
88 | CN(C)CC1(O)CCCN(C(=O)CCc2nc3cccnc3n2C)C1 (centres undefined) | 0.0448%

Row | Structure (SMILES) | cytotoxicity at 10 µM
89 | Cc1ccc(C(=O)N2CCCS2(=O)=O)cc1Cl | 2.29%
90 | CS(=O)(=O)CCNCc1ccc(OCc2cscn2)cc1 | -136%
91 | COCCN(CC1CCCN(C2Cc3ccccc3C2)C1)C(=O)CO (centres undefined) | -6.93%
92 | OCCNc1nc(NCc2cccnc2)nc2nccnc12 | -3.55%
93 | NS(=O)(=O)c1ccc(NCc2ccccc2F)cc1C(F)(F)F | -10.2%
94 | O=C(CCc1ccsc1)N1CCC(Cc2ccc(CO)cc2)C1 (centres undefined) | 14.7%
95 | c1ccc(C(CC2CN(Cc3c[nH]cn3)CCO2)c2ccccc2)cc1 (centres undefined) | -5.54%
96 | Cc1cc(C)cc(OCC(=O)NC2CCN(S(C)(=O)=O)CC2)c1 | -5.72%
97 | O=C(NC1CCN(C2CC2)CC1)c1cn(-c2ccc(Cl)cc2)nn1 | -2.87%
98 | COCCO[C@@H]1C[C@H]2CN(C(=O)c3cccnc3)CCN2C1 | -4.58%
99 | Cc1n[nH]c(C2CN(C(=O)c3cc4c(s3)CCC4)CCO2)n1 (centres undefined) | -5.65%
100 | CC(C)(NCc1cccc(C#N)c1)c1ccc2c(c1)OCO2 | 3.34%
101 | Cc1ccc(C(=O)N2CCOCC3(CCN(C4CCOCC4)C3)C2)o1 (centres undefined) | -0.152%
102 | CN(Cc1ccc(C#N)cc1)Cn1nccc1-c1cccnc1 | 8.4%
103 | CC(C)OCCC1CCCCN1S(=O)(=O)c1cnn(C)c1 (centres undefined) | 5.68%
104 | NC(=O)C1CCN(CCc2ccc(NC(=O)C3CC3)cc2)CC1 | -7.72%
105 | Cc1nn(C)c(Cl)c1C1CCCN1Cc1nc(C2CC2)no1 (centres undefined) | -6.42%
106 | Cn1c(N2CCOCC2)nc2cc(C(=O)N3CCC(O)(CO)C3)ccc21 (centres undefined) | -4.62%
107 | CN(CCCc1nccn1C)C(=O)C1COc2ccccc2C1 (centres undefined) | -9.1%
108 | COc1cccc(CNCC2CN(C)CCO2)c1 (centres undefined) | -15.2%
109 | Cc1c(C2CCCN(C(=O)c3ccncc3)C2)n2c(nc1=O)CCC2 (centres undefined) | -21.8%
